# Results: article PMC2955813 (Cancer prevention research (Philadelphia, Pa.), 2010)
# Columns and labels:
# [1] = tested on: cGMP hydrolysis in HT-29 cell lysate; assay: IMAP fluorescence polarization PDE assay, cGMP hydrolysis in HT-29 lysate; format: biochemical, human; conditions: HT-29 cell lysates; concentration not given
# Procedure, shortened: (§1)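 HT-29 or FHC cells were lysed in ice-cold 20 mM Tris-acetate, 5 mM Mg acetate, 1 mM EGTA, 0.8% Triton X-100, 50 mM NaF, protease inhibitors, pH 7.4. Lysates were cleared at 10,000g, 10 min, 4°C, and protein measured by BCA. PDE activity was read by IMAP fluorescence polarization, with Fl-cAMP and TAMRA-cGMP as substrates so cAMP and cGMP hydrolysis were measured together.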
# [2] = tested on: HT-29, SW480, and HCT116 human colon cancer cell lines; assay: Cell Titer Glo growth assay, colon tumor cell lines; format: cell-based; conditions: for effect on colon tumor cell growth: PDE isozyme specific inhibitors; for IC50: Homo sapiens, 72 h, read-out: growth inhibition IC50, range over cell lines; for HT-29 growth inhibition: NSAID panel
# [3] = tested on: intracellular cGMP levels in colon tumor cells; conditions: cited from earlier work
# [4] = tested on: cGMP PDE in HT-29 human colon tumor cell lysates; assay: cGMP PDE scintillation proximity assay in HT-29 lysate; format: biochemical; conditions: HT-29 cell lysates; for IC50: read-out: IC50 cGMP PDE, scintillation proximity assay; for effect on cGMP PDE activity: NSAID panel
# Procedure, shortened: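 The reaction was stopped with scintillation proximity beads that bind the labeled product, then counted.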
# [5] = tested on: cyclinD1 and survivin expression in SW480 cells; assay: Western blot of cyclin D1 and survivin; format: cell-based, human; conditions: time-dependent
# Procedure, shortened: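 SW480 lysate (ice-cold Tris-acetate/Triton X-100/NaF buffer, pH 7.4, cleared at 10,000g, 4°C) was loaded at 30 μg protein per lane. Proteins were separated by 12% SDS-PAGE and transferred to nitrocellulose, blocked with 5% BSA in TBS/0.05% Tween-20, and probed for cyclin D1 and survivin, with β-actin as loading control.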
# [6] = tested on: Tcf/Lef-mediated transcription in HT-29, HCT-116, and SW480 colon cancer cells; assay: TOPFlash luciferase reporter assay; format: cell-based, human; conditions: HT-29, HCT-116, SW480, 24 hours
# Procedure, shortened: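 Cells were transiently co-transfected with the TOPFlash luciferase construct and a β-galactosidase expression vector, then treated for 24 h. After lysis, luciferase and β-galactosidase activities were measured, and luciferase was normalized to β-galactosidase.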
# [7] = tested on: cGMP PDE activity in lysates from HT-29 tumors established in athymic mice; assay: cGMP PDE in HT-29 tumor homogenates versus normal rat colonic mucosa; format: biochemical, human; conditions: HT-29 tumor lysate vs normal rat colonic mucosa lysate
# [8] = tested on: cAMP hydrolysis in HT-29 cell lysate; assay: IMAP fluorescence polarization PDE assay, cAMP hydrolysis in HT-29 lysate; format: biochemical, human
# recombinant PDE2 = recombinant PDE2 (Homo sapiens, UniProt O00408); assay: Recombinant PDE2 inhibition; format: biochemical; conditions: recombinant isozyme, cAMP as substrate; data not shown
# recombinant PDE2, sequence (O00408 whole entry): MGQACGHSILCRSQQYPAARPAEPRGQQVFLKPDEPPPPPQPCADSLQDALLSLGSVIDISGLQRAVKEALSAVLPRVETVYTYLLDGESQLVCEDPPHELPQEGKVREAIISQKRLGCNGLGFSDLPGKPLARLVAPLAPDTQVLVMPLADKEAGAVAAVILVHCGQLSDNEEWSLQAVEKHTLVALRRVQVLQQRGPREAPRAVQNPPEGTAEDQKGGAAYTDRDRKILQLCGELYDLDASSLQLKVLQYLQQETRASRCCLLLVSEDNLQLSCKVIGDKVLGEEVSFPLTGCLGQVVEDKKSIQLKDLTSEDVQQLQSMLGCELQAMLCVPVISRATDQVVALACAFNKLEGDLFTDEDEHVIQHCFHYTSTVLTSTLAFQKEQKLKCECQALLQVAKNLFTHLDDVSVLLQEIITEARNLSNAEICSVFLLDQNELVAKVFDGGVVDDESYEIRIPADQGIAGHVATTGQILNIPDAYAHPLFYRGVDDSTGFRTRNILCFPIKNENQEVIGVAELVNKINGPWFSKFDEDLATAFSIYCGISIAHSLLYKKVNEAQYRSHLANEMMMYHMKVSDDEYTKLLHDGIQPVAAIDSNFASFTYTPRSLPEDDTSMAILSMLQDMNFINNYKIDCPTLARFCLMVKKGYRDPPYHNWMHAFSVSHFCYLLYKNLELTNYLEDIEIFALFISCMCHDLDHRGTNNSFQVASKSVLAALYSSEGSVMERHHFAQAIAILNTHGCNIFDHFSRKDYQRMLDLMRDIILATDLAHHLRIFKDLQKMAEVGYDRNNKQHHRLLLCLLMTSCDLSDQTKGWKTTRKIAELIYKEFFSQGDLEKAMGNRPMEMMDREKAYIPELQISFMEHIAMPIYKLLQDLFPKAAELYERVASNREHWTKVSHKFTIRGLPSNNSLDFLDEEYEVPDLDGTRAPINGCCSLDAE
# HT-29 cells = assay: 3H-thymidine incorporation proliferation assay; format: cell-based, human; conditions: read-out: IC50 Proliferation, 72 hours, tritiated thymidine assay
# Procedure, shortened: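 HT-29 cells (>95% viable by trypan blue) were treated for 72 h in total. 1 μCi ³H-thymidine was added at 56 h and incubation continued 16 h at 37°C. DNA was harvested onto filters and uptake counted by scintillation.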
# cGMP PDE in FHC lysates = assay: IMAP fluorescence polarization PDE assay, cGMP hydrolysis in FHC lysate; format: biochemical, human; conditions: FHC lysate compared with HT-29 lysate
# Procedure, shortened: as §1
# [9] = Plasma levels of sulindac and metabolites; format: in vivo; conditions: for concentration at 6 h: mouse, plasma, po, 50 mg/kg
# recombinant PDE3 = assay: Recombinant PDE3 inhibition; format: biochemical; conditions: recombinant isozyme, cAMP as substrate; data not shown
# Tolerance study = format: in vivo; conditions: daily oral gavage for 20 days; no deaths or significant weight loss
# [10] = tested on: human HT-29 colon tumor xenograft; assay: HT-29 colon tumor xenograft efficacy; format: in vivo, male NCr-nu/nu athymic mice; conditions: 50 mg/kg once daily oral gavage
# Procedure, shortened: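 Male NCr-nu/nu mice, 5–6 weeks old, were implanted subcutaneously with HT-29 tumor fragments; 10 mice per group, vehicle-treated control. Dosing started at tumor size 75–200 mg: 50 mg/kg oral gavage once daily for 40 days, as a suspension in 0.5% CMC, 0.25% Tween 80 in water. Tumor dimensions and body weight were measured twice weekly; mortality checked daily.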
# Purified ovine COX-1 = target: T1, Purified ovine COX-1 (Ovis aries, UniProt P05979); assay: COX-1 inhibition, purified enzyme; format: biochemical; conditions: read-out: IC50 COX-1
# T1 sequence (P05979 25-600): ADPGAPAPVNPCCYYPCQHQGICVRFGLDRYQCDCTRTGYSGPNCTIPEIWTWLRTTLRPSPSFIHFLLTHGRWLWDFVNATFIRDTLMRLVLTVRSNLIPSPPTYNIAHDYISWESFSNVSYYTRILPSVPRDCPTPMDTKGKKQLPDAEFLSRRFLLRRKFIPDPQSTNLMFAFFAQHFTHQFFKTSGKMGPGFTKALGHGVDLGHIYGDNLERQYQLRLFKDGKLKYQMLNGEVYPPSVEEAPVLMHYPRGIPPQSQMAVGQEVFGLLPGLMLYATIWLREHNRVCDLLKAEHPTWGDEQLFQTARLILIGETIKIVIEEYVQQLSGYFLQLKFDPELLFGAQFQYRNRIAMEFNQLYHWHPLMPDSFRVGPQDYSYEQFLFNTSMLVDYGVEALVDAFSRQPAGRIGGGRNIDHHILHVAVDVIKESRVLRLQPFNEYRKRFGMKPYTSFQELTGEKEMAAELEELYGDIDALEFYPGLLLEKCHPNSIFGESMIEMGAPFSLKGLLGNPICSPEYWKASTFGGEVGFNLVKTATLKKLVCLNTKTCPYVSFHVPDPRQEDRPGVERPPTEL
# Purified ovine COX-2 = target: T2, Purified ovine COX-2 (Ovis aries, UniProt P79208); assay: COX-2 inhibition, purified enzyme; format: biochemical; conditions: read-out: IC50 COX-2
# T2 sequence (P79208 17-603): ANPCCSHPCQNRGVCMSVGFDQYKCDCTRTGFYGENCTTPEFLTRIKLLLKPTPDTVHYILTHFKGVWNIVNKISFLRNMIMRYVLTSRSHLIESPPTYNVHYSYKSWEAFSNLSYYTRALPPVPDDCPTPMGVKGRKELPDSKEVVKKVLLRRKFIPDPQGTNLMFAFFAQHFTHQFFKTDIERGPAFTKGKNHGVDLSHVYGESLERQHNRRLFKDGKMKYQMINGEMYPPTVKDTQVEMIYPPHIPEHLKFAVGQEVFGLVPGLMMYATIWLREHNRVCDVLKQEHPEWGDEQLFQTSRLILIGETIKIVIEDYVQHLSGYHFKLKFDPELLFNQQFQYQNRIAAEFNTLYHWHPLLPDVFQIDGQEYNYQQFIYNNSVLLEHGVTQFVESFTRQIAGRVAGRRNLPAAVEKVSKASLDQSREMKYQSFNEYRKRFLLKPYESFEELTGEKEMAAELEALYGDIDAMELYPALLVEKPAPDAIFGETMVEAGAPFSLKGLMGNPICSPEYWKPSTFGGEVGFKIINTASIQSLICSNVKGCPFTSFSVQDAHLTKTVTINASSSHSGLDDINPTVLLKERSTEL
compound,measurement,setting,value
CCCCCC[C@@H]([C@@H](C)O)n1cnc2c(N)ncnc21 (racemic) [EHNA],inhibition of cGMP PDE activity in HT-29 lysate,[1],less than 12%
same,effect on colon tumor cell growth,"[2]; HT-29, SW480, HCT116",only MY5445 was found to inhibit colon tumor cell growth
O=C(O)C1CCN(c2nc(NCc3ccc4c(c3)OCO4)c3cc(Cl)ccc3n2)CC1 [E4021],increase in intracellular cGMP levels,[3],unable to induce a significant increase
"COc1ccc2c(c1)c(CC(=O)O)c(C)n2C(=O)c1ccc(Cl)cc1 [Indomethacin, indomethacin]",IC50,[4],24 µM
"Clc1cccc(Nc2nnc(-c3ccccc3)c3ccccc23)c1 [MY5445, 1-(3-chloroanilino)-4-phenylphthalazine]",expression of cyclinD1 and survivin,[5],significant reduction
same,Tcf/Lef-mediated transcription,[6],significant reduction
same,fold greater potency for tumor cGMP PDE compared to normal tissue,[7],more than 10 fold
same,effect on cAMP hydrolysis,[8],without substantially affecting cAMP hydrolysis
same,IC50,[2],8 to 18 µM
"CS(=O)(=O)c1ccc(C2=C(c3ccccc3)C(=O)OC2)cc1 [Rofecoxib, rofecoxib]",IC50,[4],> 300 µM
"CSc1ccc(/C=C2/C(C)=C(CC(=O)O)c3cc(F)ccc32)cc1 [Sulindac sulfide, sulindac sulfide]",expression of cyclinD1 and survivin,[5],significant reduction
same,Tcf/Lef-mediated transcription,[6],significant reduction
same,cAMP hydrolysis by PDE2,recombinant PDE2,did not significantly inhibit
same,IC50,HT-29 cells,33.9 µM
same,cGMP PDE inhibition in FHC lysate,cGMP PDE in FHC lysates,reduced sensitivity
same,effect on cAMP hydrolysis,[8],appreciably higher concentrations were necessary
same,IC50,[4],19.7 µM
same,IC50,[2],73 to 85 µM
same,concentration at 6 h,[9],36.7 ± 10.2 µM
same,cAMP hydrolysis by PDE3,recombinant PDE3,did not significantly inhibit
"CC1=C(CC(=O)O)c2cc(F)ccc2/C1=C\c1ccc(S(C)(=O)=O)cc1 [Sulindac sulfone, sulindac sulfone]",IC50,[4],95.9 µM
same,concentration at 6 h,[9],8.9 ± 1.2 µM
"CC1=C(CC(=O)O)c2cc(F)ccc2/C1=C\c1ccc([S+](C)[O-])cc1 (stereo not shown) [Sulindac sulfoxide, sulindac]",maximum tolerated dosage,Tolerance study,approximately 50 mg/kg
same,reduction of tumor growth,"[10]; end of treatment, vs vehicle",approximately 55%
same,effect on body weight,[10]; not shown,without affecting body weight
same,IC50,Purified ovine COX-1,> 300 µM
same,IC50,Purified ovine COX-2,> 300 µM
same,IC50,HT-29 cells,224 µM
same,IC50,[4],120 µM
same,plasma level,[9]; 6 hours following a single oral dose of sulindac at 50 mg/kg,23.1 ± 5.5 µM
CC(=O)Oc1ccccc1C(=O)O [aspirin],effect on cGMP PDE activity,[4],did not affect cGMP PDE activity
same,HT-29 growth inhibition,[2],low potency
Cc1ccc(-c2cc(C(F)(F)F)nn2-c2ccc(S(N)(=O)=O)cc2)cc1 [celecoxib],effect on cGMP PDE activity,[4],inhibited cGMP PDE
same,HT-29 growth inhibition,[2],did inhibit tumor cell growth
C=C[C@@]1(C)CC(=O)[C@]2(O)[C@@]3(C)[C@@H](O)CCC(C)(C)[C@@H]3[C@H](O)[C@H](OC(C)=O)[C@@]2(C)O1 [forskolin],effect on growth,"[2]; HT-29, SW480, HCT116, 72 hours, concentrations up to 100 μM",did not significantly affect growth
Cc1[nH]c(=O)c(C#N)cc1-c1ccncc1 [milrinone],inhibition of cGMP PDE activity in HT-29 lysate,[1],31%
same,effect on colon tumor cell growth,"[2]; HT-29, SW480, HCT116",only MY5445 was found to inhibit colon tumor cell growth
CCCCC1C(=O)N(c2ccccc2)N(c2ccccc2)C1=O [phenylbutazone],effect on cGMP PDE activity,[4],did not affect cGMP PDE activity
same,HT-29 growth inhibition,[2],low potency
CN1C(C(=O)Nc2ccccn2)=C(O)c2ccccc2S1(=O)=O [piroxicam],effect on cGMP PDE activity,[4],did not affect cGMP PDE activity
same,HT-29 growth inhibition,[2],low potency
COc1ccc(C2CNC(=O)C2)cc1OC1CCCC1 (stereo not shown) [rolipram],effect on colon tumor cell growth,"[2]; HT-29, SW480, HCT116",only MY5445 was found to inhibit colon tumor cell growth
CCCc1nn(C)c2c(=O)[nH]c(-c3cc(S(=O)(=O)N4CCN(C)CC4)ccc3OCC)nc12 [sildenafil],inhibition of cGMP PDE activity in HT-29 lysate,[1],42%
same,effect on colon tumor cell growth,"[2]; HT-29, SW480, HCT116",did not affect colon tumor cell growth
CN1CC(=O)N2[C@H](c3ccc4c(c3)OCO4)c3[nH]c4ccccc4c3C[C@@H]2C1=O [tadalafil],effect on colon tumor cell growth,"[2]; HT-29, SW480, HCT116",did not affect colon tumor cell growth
CCOC(=O)C1=C[C@]2(CC)CCCN3CCc4c(n1c1ccccc41)[C@@H]32 [vinpocetine],effect on colon tumor cell growth,"[2]; HT-29, SW480, HCT116",only MY5445 was found to inhibit colon tumor cell growth
